# Results from ChEMBL document CHEMBL2163220 (J Med Chem, 2012).
# Activity calls are given as the source filed them. No cut-off for these calls is given here.
# Assays:
# [1] = system: LNCaP; experiment: Cytotoxicity against human LNCAP cells incubated for 72 hrs by MTT assay; format: functional, cell-based
# In short: (§1)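 MTT assay run across a panel of prostate cancer cell lines.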
# [2] = system: CWR22R; experiment: Cytotoxicity against human 22Rv1 cells incubated for 72 hrs by MTT assay; format: functional, cell-based; details: 22Rv1, 72 h; in short: as §1
# [3] = system: PC-3; experiment: Cytotoxicity against human PC3 cells incubated for 72 hrs by MTT assay; format: functional, cell-based; details: PC-3, 72 h; in short: as §1
# [4] = Cytotoxicity against human C4-2B cells incubated for 72 hrs by MTT assay; format: functional, cell-based; details: LNCaP C4-2B; in short: as §1
# [5] = system: PC-3; experiment: Antagonist activity at androgen receptor ARv7 mutant lacking ligand binding domain expressed in human PC3 cells assessed as reduction in DHT-induced receptor transactivation at 1 uM by luciferase reporter gene assay; format: cell-based
# In short: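 AR-v7 (lacks LBD), MMTV-Luc and pRL-TK (Renilla) plasmids transiently transfected into PC-3 cells; cells treated with DMSO vehicle, 0.1 nM DHT, or test compound at 1 μM; transactivation read as luciferase activity (relative luciferase units).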
# [6] = target: T1, Androgen receptor (Homo sapiens) (UniProt P10275); experiment: Antagonist activity at androgen receptor in human LNCaP cells assessed as increase in Maspin promoter activity by luciferase reporter gene assay; format: functional, cell-based
# T1 sequence (whole entry): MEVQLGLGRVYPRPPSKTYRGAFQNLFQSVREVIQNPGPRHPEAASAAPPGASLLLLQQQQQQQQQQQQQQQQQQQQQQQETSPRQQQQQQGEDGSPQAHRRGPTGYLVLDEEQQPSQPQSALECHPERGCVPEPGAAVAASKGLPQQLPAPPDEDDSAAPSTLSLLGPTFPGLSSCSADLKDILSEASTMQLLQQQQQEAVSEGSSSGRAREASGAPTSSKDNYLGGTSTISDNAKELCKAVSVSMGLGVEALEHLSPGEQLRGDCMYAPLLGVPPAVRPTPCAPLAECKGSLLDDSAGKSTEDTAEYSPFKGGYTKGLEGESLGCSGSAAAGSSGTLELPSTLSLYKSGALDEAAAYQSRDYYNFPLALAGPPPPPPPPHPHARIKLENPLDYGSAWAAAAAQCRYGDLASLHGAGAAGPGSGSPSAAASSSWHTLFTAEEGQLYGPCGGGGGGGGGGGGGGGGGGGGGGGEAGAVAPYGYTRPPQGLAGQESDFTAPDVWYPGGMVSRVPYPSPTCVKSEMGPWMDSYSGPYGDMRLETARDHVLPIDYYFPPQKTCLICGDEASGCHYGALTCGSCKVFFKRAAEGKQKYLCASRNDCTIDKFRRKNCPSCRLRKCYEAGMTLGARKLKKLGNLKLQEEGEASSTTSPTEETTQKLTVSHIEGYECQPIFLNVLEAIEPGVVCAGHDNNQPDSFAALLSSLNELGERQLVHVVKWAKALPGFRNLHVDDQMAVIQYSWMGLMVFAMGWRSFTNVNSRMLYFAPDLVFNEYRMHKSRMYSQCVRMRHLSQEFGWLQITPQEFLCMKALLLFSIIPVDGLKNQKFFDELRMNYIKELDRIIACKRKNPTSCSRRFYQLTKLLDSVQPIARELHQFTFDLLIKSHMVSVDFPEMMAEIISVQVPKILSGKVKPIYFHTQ
# In short: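 LNCaP cells carrying a maspin promoter-luciferase reporter were treated with compound and read by luciferase activity, in triplicate.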
# [7] = target: T1, Androgen receptor (Homo sapiens); experiment: Antagonist activity at androgen receptor in human LNCaP cells assessed as reduction in DHT-induced PSA expression by luciferase reporter gene assay; format: functional, cell-based
# In short: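 LNCaP cells carrying a PSA-luc reporter were treated with compound at 1 and 2.5 μM in the presence of 1 nM DHT. Fold suppression was calculated relative to 1 nM DHT alone. Run in triplicate.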
# [8] = system: LNCaP; experiment: Induction of apoptosis in human LNCAP cells assessed as caspase-3 activation incubated for 24 hrs by Western blotting; format: functional, cell-based
# In short: (§2)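 LNCaP cells in complete medium were exposed to DMSO or compound at 1, 2.5 and 5 μM for 24 h. Western blot measured AR, maspin, caspase-3 activation and PARP cleavage, with β-actin as loading control.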
# [9] = target: T1, Androgen receptor (Homo sapiens); experiment: Antagonist activity at androgen receptor in human PC3 cells assessed as increase in Maspin promoter activity at 5 uM by luciferase reporter gene assay; format: functional, cell-based; details: PC-3
# In short: (§3)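 PC-3 cells were transfected with maspin-luc, with or without cotransfected AR. Cells were exposed to DMSO vehicle or compound at 2.5 and 5 μM. Luciferase activity was measured in triplicate.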
# [10] = target: T1, Androgen receptor (Homo sapiens); experiment: Antagonist activity at androgen receptor in human PC3 cells assessed as increase in Maspin promoter activity at 2.5 uM by luciferase reporter gene assay; format: functional, cell-based; details: PC-3; in short: as §3
# [11] = system: LNCaP; experiment: Induction of apoptosis in human LNCAP cells assessed as PARP cleavage activation incubated for 24 hrs by Western blotting; format: functional, cell-based; in short: as §2
# [12] = target: T1, Androgen receptor (Homo sapiens); experiment: Antagonist activity at androgen receptor in human LNCaP cells assessed as increase in Maspin protein expression at 1 to 5 uM incubated for 24 hrs by Western blotting
# [13] = system: PC-3; experiment: Effect on in Maspin expression in human PC3 cells deficient in wild type androgen receptor at 5 uM by luciferase reporter gene assay; format: functional, cell-based; in short: as §3
# [14] = system: PC-3; experiment: Effect on in Maspin expression in human PC3 cells deficient in wild type androgen receptor at 2.5 uM by luciferase reporter gene assay; format: functional, cell-based; in short: as §3
# [15] = system: LNCaP; experiment: Reduction in androgen receptor protein expression in human LNCAP cells incubated for 24 hrs by Western blotting; format: functional, cell-based; in short: as §2
SMILES,IC50 [1] [nM],IC50 [2] [nM],IC50 [3] [nM],IC50 [4] [nM],Activity [6],Activity [7],also measured
Cc1coc2c1C(=O)C(=O)c1c-2ccc2c1CCCCC2,3600,> 20000,6300,1800,–,–,–
CC(O)(CS(=O)(=O)c1ccc(F)cc1)C(=O)Nc1ccc(C#N)c(C(F)(F)F)c1 (stereo unspecified),–,–,–,–,–,–,Activity [5]: inactive
Cc1coc2c1C(=O)C(=O)c1c-2ccc2c1CCCC2,600,13500,1200,100,Dose-dependent effect,Dose-dependent effect,–
Cc1coc2c1C(=O)C(=O)c1c-2ccc2c1CCC(C)C2 (stereo unspecified),3500,> 20000,2500,700,–,–,–
Cc1coc2c1C(=O)C(=O)c1c-2ccc2c1CCCC2C (stereo unspecified),1200,11800,1200,400,–,–,–
Cc1coc2c1C(=O)C(=O)c1c-2ccc2c1CC(C)CC2 (stereo unspecified),1700,8200,1900,300,–,–,–
Cc1coc2c1C(=O)C(=O)c1c-2ccc2c1COCC2,2400,1500,2100,100,–,–,–
Cc1coc2c1C(=O)C(=O)c1c-2ccc2c1CC(C)(C)CC2,3200,3200,3600,1200,Dose-dependent effect,Dose-dependent effect,–
Cc1coc2c1C(=O)C(=O)c1c-2ccc2c1CCC2(C)C,1000,7500,2400,400,–,–,–
Cc1coc2c1C(=O)C(=O)c1c-2ccc2c1CCC(C)(C)C2,700,8800,900,500,Dose-dependent effect,Dose-dependent effect,Activity [8]: Dose-dependent effect; Activity [9]: Active; Activity [10]: Active; Activity [11]: Dose-dependent effect; Activity [12]: Active; Activity [13]: inactive; Activity [14]: inactive; Activity [15]: Dose-dependent effect
